Experimental data reported in paper PMC2662489 (Biochemical Journal, 2009).
Where two headings read alike, the source gives them in different places.

Assays:
MsbA-MIANS [1] = target: T1, MsbA-MIANS (Escherichia coli, UniProt P60752); assay: MIANS fluorescence quenching titration of MsbA-MIANS; assay type: binding; settings: for Concentration-dependent quenching of MIANS fluorescence: titration of MsbA-MIANS with negatively charged drugs
MsbA-MIANS [2] = target: T1, MsbA-MIANS; assay: Dual sequential titration of MsbA-MIANS fluorescence quenching; assay type: binding; settings: for Effect of lipid A pre-binding on ligand binding affinity (in words): ATP at 10 °C, daunorubicin and p[NH]ppA at 23 °C; for Binding affinity of drug after prior binding of nucleotide (in words): ATP bound first, results not shown
Method in brief: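 MIANS-labelled MsbA (100 μg/ml) was prepared by labelling with 10 μM MIANS, quenching with DTE and dialysing. It was held in 100 mM Hepes, 50 mM NaCl, 5 mM MgCl2, 0.05% DM, pH 7.5, at 23 °C, or 10 °C for ATP to prevent hydrolysis. […] Data were fitted to a single-site model for Kd and ΔFmax.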

MsbA [3] = target: T2, MsbA (Escherichia coli, UniProt P60752); assay: ATPase activity assay; assay type: biochemical; settings: ATP 0.05-10 mM, 0.05% DM
Method in brief: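 Purified His-tagged MsbA (~100 μg/ml in 0.05% (w/v) DM) assayed colorimetrically for free Pi liberated from ATP across varied ATP levels. Labelled enzyme was first reacted with 10 μM MIANS for 2 h at 23 °C in the dark. Unreacted MIANS was quenched with 1 mM DTE before the ATPase measurement.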

MsbA [4] = target: T2, MsbA; assay: Modulation of the rate of MsbA labelling by MIANS; assay type: biochemical
[5] = 23 °C, MsbA 100 μg/ml in 0.05% DM, single-site fit
[6] = Kd, 23 °C, MsbA 100 μg/ml in 0.05% DM, single-site fit
[7] = 10 °C, MsbA 100 μg/ml in 0.05% DM, ligand alone
[8] = 10 °C, titrated after daunorubicin

T2 sequence (P60752 whole entry): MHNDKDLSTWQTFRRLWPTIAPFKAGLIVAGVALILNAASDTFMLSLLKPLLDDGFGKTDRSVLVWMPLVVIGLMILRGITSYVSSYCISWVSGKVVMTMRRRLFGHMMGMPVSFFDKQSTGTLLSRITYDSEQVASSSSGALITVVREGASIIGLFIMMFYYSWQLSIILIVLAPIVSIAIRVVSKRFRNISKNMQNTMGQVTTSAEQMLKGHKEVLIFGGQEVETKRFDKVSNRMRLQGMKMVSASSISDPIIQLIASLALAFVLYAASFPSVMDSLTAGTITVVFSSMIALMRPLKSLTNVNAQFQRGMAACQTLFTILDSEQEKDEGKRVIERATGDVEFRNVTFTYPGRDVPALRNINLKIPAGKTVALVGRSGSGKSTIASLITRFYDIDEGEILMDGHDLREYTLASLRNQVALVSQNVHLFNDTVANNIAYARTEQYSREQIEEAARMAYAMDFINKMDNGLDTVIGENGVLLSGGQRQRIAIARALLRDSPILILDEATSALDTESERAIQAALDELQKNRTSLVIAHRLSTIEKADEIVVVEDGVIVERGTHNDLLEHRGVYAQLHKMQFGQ
T1 sequence (P60752 whole entry): as above

Compound: Nc1ncnc2c1ncn2[C@@H]1O[C@H](COP(=O)(O)OP(=O)(O)O)[C@@H](O)[C@H]1O [ADP]
- Kd (MsbA-MIANS [1]; [5]): 130 ± 60 µM
- Maximal quenching (ΔFmax/F0×100) (MsbA-MIANS [1]; [5]): 8.48±0.4%

Compound: Nc1ncnc2c1ncn2[C@@H]1O[C@H](COP(=O)(O)O)[C@@H](O)[C@H]1O [AMP]
- Kd (MsbA-MIANS [1]; [5]): 800 ± 200 µM
- Maximal quenching (ΔFmax/F0×100) (MsbA-MIANS [1]; [5]): 7.84±0.80%

Compound: Nc1ncnc2c1ncn2[C@@H]1O[C@H](CO[P@](=O)(O)O[P@](=O)(O)O[P@@](=O)(O)S)[C@@H](O)[C@H]1O [ATP[S], adenosine 5´-[γ-thio]triphosphate]
- Kd (MsbA-MIANS [1]; [6]): 1.82 ± 0.29 µM

Compound: Nc1ncnc2c1ncn2[C@@H]1O[C@H](COP(=O)(O)OP(=O)(O)OP(=O)(O)O)[C@@H](O)[C@H]1O [ATP]
- Kd (MsbA-MIANS [1]; [7]): 3050 ± 430 µM
- Kd for ATP binding relative to that of p[NH]ppA (MsbA-MIANS [1]; ATP at 10 °C versus p[NH]ppA at 23 °C): > 7 fold
- Kd (MsbA-MIANS [2]; [8]): 950 ± 230 µM
- Maximal quenching (ΔFmax/F0×100) (MsbA-MIANS [2]; [8]): 5.45±0.41%
- Kd (MsbA-MIANS [2]; 10 °C, titrated after lipid A): 2030 ± 300 µM
- Maximal quenching (ΔFmax/F0×100) (MsbA-MIANS [2]; 10 °C, titrated after lipid A): 12.0±0.78%
- Effect of lipid A pre-binding on ligand binding affinity (in words) (MsbA-MIANS [2]): relatively unaffected
- Km (MsbA [3]; MIANS-labelled MsbA): 410 ± 40 µM
- Km (MsbA [3]; unlabelled MsbA): 520 ± 40 µM

Compound: COc1cccc2c1C(=O)c1c(O)c3c(c(O)c1C2=O)C[C@@](O)(C(C)=O)C[C@@H]3O[C@H]1C[C@H](N)[C@H](O)[C@H](C)O1 [Daunorubicin]
- Initial rate of labelling (MsbA [4]): 27.4±2.3 ms^−1
- Labelling efficiency (MsbA [4]): 87.2±1.3%
- Initial rate of labelling (MsbA [4]; listed as daunorubicin): the most
- Maximal quenching (ΔFmax/F0×100) (MsbA-MIANS [1]; [5]): highest quenching
- Kd (MsbA-MIANS [1]; 23 °C, MsbA reconstituted into egg PC proteoliposomes): essentially the same
- Kd (MsbA-MIANS [1]; Kd, 10 °C, MsbA 100 μg/ml in 0.05% DM, ligand alone): 2.97 ± 0.23 µM
- Kd (MsbA-MIANS [1]; [6]): 4.6 ± 0.2 µM
- Kd (MsbA-MIANS [1]; Kd, 23 °C, MsbA reconstituted into egg PC proteoliposomes): 4.3 ± 0.79 µM
- Reduction in binding affinity after pre-binding of lipid A (MsbA-MIANS [2]; 10 °C): ~2 fold
- Effect of lipid A pre-binding on ligand binding affinity (in words) (MsbA-MIANS [2]): did not affect
- Binding affinity of drug after prior binding of nucleotide (in words) (MsbA-MIANS [2]): reduced
- Kd (MsbA-MIANS [2]; Kd, 10 °C, titrated after ATP): 9.59 ± 0.39 µM
- Kd (MsbA-MIANS [2]; Kd, 10 °C, titrated after lipid A): 5.03 ± 0.11 µM
- Kd (MsbA-MIANS [2]; Kd, 23 °C, titrated after lipid A): 4.42 ± 0.33 µM

Compound: O=c1c(O)c(-c2ccc(O)c(O)c2)oc2cc(O)cc(O)c12 [Quercetin]
- Initial rate of labelling (MsbA [4]): 85.0±3.1 ms^−1
- Labelling efficiency (MsbA [4]): 78.8±1.0%
- Kd (MsbA-MIANS [1]; [6]): 8.56 ± 0.79 µM

Compound: CC(C)[C@@H]1NC(=O)[C@H](C)OC(=O)[C@@H](C(C)C)NC(=O)[C@@H](C(C)C)OC(=O)[C@H](C(C)C)NC(=O)[C@H](C)OC(=O)[C@@H](C(C)C)NC(=O)[C@@H](C(C)C)OC(=O)[C@H](C(C)C)NC(=O)[C@H](C)OC(=O)[C@@H](C(C)C)NC(=O)[C@@H](C(C)C)OC1=O [Valinomycin]
- Initial rate of labelling (MsbA [4]): 66.8±3.4 ms^−1
- Labelling efficiency (MsbA [4]): 101±3.2%
- Kd (MsbA-MIANS [1]): 0.35 ± 0.04 µM

Compound: COc1ccc(CCN(C)CCCC(C#N)(c2ccc(OC)c(OC)c2)C(C)C)cc1OC (centres unmarked) [Verapamil]
- Initial rate of labelling (MsbA [4]): 71.0±2.6 ms^−1
- Labelling efficiency (MsbA [4]): 82.2±3.6%
- Kd (MsbA-MIANS [1]; [6]): 1.26 ± 0.09 µM

Compound: CC[C@]1(O)C[C@@H]2CN(CCc3c([nH]c4ccccc34)[C@@](C(=O)OC)(c3cc4c(cc3OC)N(C)[C@H]3[C@@](O)(C(=O)OC)[C@H](OC(C)=O)[C@]5(CC)C=CCN6CC[C@]43[C@@H]65)C2)C1 [Vinblastine]
- Initial rate of labelling (MsbA [4]): 182±3.4 ms^−1
- Labelling efficiency (MsbA [4]): 105±4.5%
- Initial rate of labelling (MsbA [4]; listed as vinblastine): affected the least
- Kd (MsbA-MIANS [1]; [6]): 1.2 ± 0.14 µM
- Binding affinity of drug after prior binding of nucleotide (in words) (MsbA-MIANS [2]): reduced

Compound: CC1(C)S[C@@H]2[C@H](NC(=O)[C@H](N)c3ccccc3)C(=O)N2[C@H]1C(=O)O [ampicillin]
- Concentration-dependent quenching of MIANS fluorescence (MsbA-MIANS [1]): No concentration-dependent quenching

Compound: O=C(O)c1cn(C2CC2)c2cc(N3CCNCC3)c(F)cc2c1=O [ciprofloxacin]
- Concentration-dependent quenching of MIANS fluorescence (MsbA-MIANS [1]): No concentration-dependent quenching

Compound: CCn1cc(C(=O)O)c(=O)c2cc(F)c(N3CCNCC3)cc21 [norfloxacin]
- Concentration-dependent quenching of MIANS fluorescence (MsbA-MIANS [1]): No concentration-dependent quenching

Compound: CC1COc2c(N3CCN(C)CC3)c(F)cc3c(=O)c(C(=O)O)cn1c23 (centres unmarked) [ofloxacin]
- Concentration-dependent quenching of MIANS fluorescence (MsbA-MIANS [1]): No concentration-dependent quenching

Compound: Nc1ncnc2c1ncn2[C@@H]1O[C@H](COP(=O)(O)OP(=O)(O)NP(=O)(O)O)[C@@H](O)[C@H]1O [p[NH]ppA, adenosine 5′-[β,γ-imido]triphosphate]
- Kd (MsbA-MIANS [1]; [5]): 470 ± 30 µM
- Kd (MsbA-MIANS [2]; 23 °C, titrated after lipid A): 650 ± 80 µM
- Maximal quenching (ΔFmax/F0×100) (MsbA-MIANS [2]; 23 °C, titrated after lipid A): 23.2±1.2%
- Effect of lipid A pre-binding on ligand binding affinity (in words) (MsbA-MIANS [2]): relatively unaffected

Compound: Lipid A
- Labelling efficiency (MsbA [4]; 23 °C, MIANS:MsbA stoichiometry after 2000 s, drug at ~5-fold its Kd (2-40 μM)): 118±9.2%
- Maximal quenching (ΔFmax/F0×100) (MsbA-MIANS [1]; [7]): 6.02±0.11%
- Increase of ΔFmax for quenching when daunorubicin was bound first (MsbA-MIANS [2]): 2 fold
- Reduction of binding affinity when ATP was pre-bound (MsbA-MIANS [2]; 10 °C): ~8 fold
- Maximal quenching (ΔFmax/F0×100) (MsbA-MIANS [2]; 10 °C, titrated after ATP): 17.7±1.0%
- Maximal quenching (ΔFmax/F0×100) (MsbA-MIANS [2]; [8]): 7.31±0.50%
- Reduction of binding affinity when p[NH]ppA was pre-bound (MsbA-MIANS [2]; 23 °C): ~3 fold
- Maximal quenching (ΔFmax/F0×100) (MsbA-MIANS [2]; 23 °C, titrated after daunorubicin): 15.7±1.4%
- Maximal quenching (ΔFmax/F0×100) (MsbA-MIANS [2]; 23 °C, titrated after p[NH]ppA): 10.9±1.2%
